{"data": "Published values collected from several papers", "target": "Serine/threonine-protein kinase OSR1 (OXSR1, Homo sapiens, UniProt O95747)"}
{"effect on": "enzyme activity", "action": "inhibitor", "tested at": "0.2 µM", "quantity": "inhibition", "value": "18.2%", "Compound": "C#Cc1cc(-c2cc(Nc3nc(N[C@@H](C)c4ccc(F)cn4)ncc3Cl)n[nH]2)ccc1C=O"}
{"effect on": "cell-free assay", "tested at": "1 µM", "quantity": "remaining signal", "value": "100%", "Compound": "C[C@H]1CC[C@H](n2c3cnccc3c3cnc(Nc4ccc5c(n4)CCN(C(=O)CO)C5)nc32)CC1"}
{"effect on": "enzyme activity", "action": "inhibitor", "tested at": "1 µM", "quantity": "inhibition", "value": "24%", "Compound": "CO[C@@H]1[C@H](N(C)C(=O)c2ccccc2)C[C@H]2O[C@]1(C)n1c3ccccc3c3c4c(c5c6ccccc6n2c5c31)C(=O)NC4"}
{"effect on": "binding", "technique": "competition with immobilised ligand", "tested at": "0.5 µM", "quantity": "remaining binding", "value": "100%", "Compound": "CCCCC(=O)Nc1ccc(-c2ccc3ncn(CCC)c(=O)c3c2)cn1"}
{"effect on": "enzyme activity", "action": "inhibitor", "tested at": "1 µM", "quantity": "activity vs control", "value": "108%", "Compound": "CC(C)S(=O)(=O)c1ccc2nccc(Nc3ccc4sc(C5CCCC5)nc4c3)c2c1"}
{"effect on": "enzyme activity", "action": "inhibitor", "tested at": "0.1 µM", "quantity": "inhibition", "value": "6.5%", "Compound": "Cc1cc(O)c(-c2ccc([C@@H](C)CN(C)C)cc2)c2c1[nH]c(=O)c1sccc12"}
{"effect on": "enzyme activity", "action": "inhibitor", "tested at": "1 µM", "quantity": "inhibition", "value": "0%", "Compound": "C=CC(=O)N1CCC([C@@H]2CCNc3c(C(N)=O)c(-c4ccc(Oc5ccccc5)cc4)nn32)CC1"}
{"effect on": "binding", "tested at": "1 µM", "quantity": "remaining binding", "value": "89%", "Compound": "Cc1ccc(NC(=O)c2ccnc(C(F)(F)F)c2)cc1-c1cc(OCCO)nc(N2CCOCC2)c1"}
